The results in this text go back to ChEMBL document CHEMBL1137611, “Toward potent ghrelin receptor ligands based on trisubstituted 1,2,4-triazole structure. 2. Synthesis and pharmacological in vitro and in vivo evaluations” (J Med Chem, 2007).

For test [1], the target named is T1, Growth hormone secretagogue receptor type 1 (Homo sapiens, UniProt Q92847). As to the kind of experiment: Activity at human GHS1a receptor expressed in CHO cells assessed as accumulation of intracellular calcium level at 10 uM relative to ghrelin. Type of test: functional, cell-based. A digest of the protocol:
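CHO cells transiently electroporated with hGHS-R1a, loaded 24 h later with 1 μM Fluo-4AM (1 h, 37 °C, dark), then de-esterified 30 min at room temperature. Fluorescence (ex 485/em 525 nm) recorded over 60 s, compound at 10 μM added at 15 s. Triplicates, at least two independent experiments. Response expressed as percent of maximum with 0.1 μM ghrelin.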
Background: Calcium flux is commonly read through the fluorescence of an indicator in the cells.

The species entered for test [2] is Rattus norvegicus. Description: Effect on cumulative food intake per 100 g body weight of Sprague-Dawley rat at 160 ug after 2 hrs. Type of test: functional. Put shortly:
(§1)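 Young-adult male rats (125–150 g), singly housed, acclimated 1 week and trained daily for a further week. Test compound given sc at 160 μg/kg mid-morning, then returned to cages with a known amount of chow. Cumulative intake recorded at 2 or 6 h as g food/100 g body weight.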

The species entered for test [3] is Rattus norvegicus. As to the kind of experiment: Inhibition of hexarelin-stimulated cumulative food intake per 100 g body weight of Sprague-Dawley rat at 160 ug after 2 hrs. The format is functional. Put shortly: (§2)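 Young-adult male rats (125–150 g), singly housed, acclimated and trained. Compound given sc at time −10 min (0, 20, 80, 160 or 320 μg/kg), then hexarelin 80 μg/kg sc at time 0. Rats returned to home cages with a known amount of chow. Cumulative intake recorded as g food/100 g body weight at 2 h and 6 h.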

The species entered for test [4] is Rattus norvegicus. As to the kind of experiment: Effect on cumulative food intake per 100 g body weight of Sprague-Dawley rat at 160 ug after 6 hrs. Type of test: functional. A digest of the protocol:
as §1

Test [5] is filed under the species Rattus norvegicus. As to the kind of experiment: Inhibition of hexarelin-stimulated cumulative food intake per 100 g body weight of Sprague-Dawley rat at 160 ug after 6 hrs. Type of test: functional. A digest of the protocol:
as §2

Test [6] concerns Rattus norvegicus. Description: Inhibition of hexarelin-stimulated cumulative food intake per 100 g body weight of Sprague-Dawley rat at 20 ug/kg. Type of test: functional. Put shortly:
as §2

For test [7], the system named is Rattus norvegicus. Description: Inhibition of hexarelin-stimulated cumulative food intake per 100 g body weight of Sprague-Dawley rat at 80 ug/kg. The format is functional. Put shortly:
as §2

Test [8] relates to Rattus norvegicus. Description: Inhibition of hexarelin-stimulated cumulative food intake per 100 g body weight of Sprague-Dawley rat at 320 ug/kg. The format is functional. A digest of the protocol:
as §2

Test [9] deals with Rattus norvegicus. Description: Inhibition of growth hormone secretion in infant Sprague-Dawley rat at 160 ug/kg, sc. Type of test: functional. Put shortly: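 Male 10-day-old pups (~25 g), separated from dams 1 h before testing, groups of eight. Dosed sc with vehicle (DMSO, final 1:300), compound 160 μg/kg, or compound 10 min before hexarelin 80 μg/kg sc. Decapitated 15 min later; plasma GH measured by rat GH enzyme immunoassay and expressed as ng/mL against the NIDDK-rGH-RP-2 standard.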

Test [10] has as its target T1, Growth hormone secretagogue receptor type 1. Description: Antagonist activity at human GHS1a receptor expressed in CHO cells assessed as accumulation of intracellular calcium level. The format is functional, cell-based.

T1 sequence (Q92847 whole entry): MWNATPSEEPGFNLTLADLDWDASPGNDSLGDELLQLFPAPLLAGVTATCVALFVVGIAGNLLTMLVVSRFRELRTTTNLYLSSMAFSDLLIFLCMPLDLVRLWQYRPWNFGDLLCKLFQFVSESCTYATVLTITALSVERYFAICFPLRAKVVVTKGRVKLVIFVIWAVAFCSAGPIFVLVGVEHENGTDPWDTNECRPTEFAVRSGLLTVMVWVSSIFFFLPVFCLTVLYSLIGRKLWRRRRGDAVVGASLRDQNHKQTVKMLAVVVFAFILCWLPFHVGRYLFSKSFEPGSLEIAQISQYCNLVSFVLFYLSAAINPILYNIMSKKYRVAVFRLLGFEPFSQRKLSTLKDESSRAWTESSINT

Turning to `COc1ccc(Cn2c(CCc3ccccc3)nnc2[C@@H](Cc2c[nH]c3ccccc23)NC(=O)CN)cc1`, the Activity in test [1] turned out to be 0%; in the test listed under Rattus norvegicus [2], 0.01 g; in the test filed under Rattus norvegicus [3], 0.01 g; in the test filed under Rattus norvegicus [4], 0.04 g; in the test listed under Rattus norvegicus [5], 0.28 g; in the test with Rattus norvegicus [6], 0.63 g. In addition, the results for the Activity in the test on Rattus norvegicus [7], in the test with Rattus norvegicus [8] and with Rattus norvegicus [9] were 0.56 g, 0.36 g and 9.85 ng/mL, respectively.
On to `COc1ccc(Cn2c(CCc3c[nH]c4ccccc34)nnc2[C@@H](Cc2c[nH]c3ccccc23)NC(=O)[C@H]2CCCN2)cc1`, for which the Activity in [1] was found to be 7%; in the test filed under Rattus norvegicus [2], 0.01 g; in the test filed under Rattus norvegicus [3], 0.05 g; in the test filed under Rattus norvegicus [4], 0.03 g; in the test filed under Rattus norvegicus [5], 0.36 g; with Rattus norvegicus [6], 0.17 g. The Activity in the test on Rattus norvegicus [7] is listed as 0.15 g; in the test on Rattus norvegicus [8], 0.58 g. Further, the Kb in [10] was found to be 7 nM.
On to `COc1ccc(Cn2c(CCc3ccccc3)nnc2[C@@H](Cc2c[nH]c3ccccc23)NC(=O)[C@H]2CCCCN2)cc1`, for which the Activity is 7% in [1]; 0.01 g in the test filed under Rattus norvegicus [2]; 0.85 g in the test listed under Rattus norvegicus [3]; 0.01 g in the test listed under Rattus norvegicus [4]; 1.07 g in the test filed under Rattus norvegicus [5]; 6.09 ng/mL with Rattus norvegicus [9].

Usually Kb stands for the affinity of an antagonist, worked out from how it opposes an agonist.
